Assay results reported in ChEMBL document CHEMBL5260803, “Discovery of Novel, Orally Bioavailable β-Amino Acid Azaindole Inhibitors of Influenza PB2” (ACS Med Chem Lett, 2017).
Activity calls are given as the source filed them. The calls are words filed in the database; no cut-off is given here.

Tests used:
Influenza A virus [1] = assay: Antiviral activity against Influenza A virus A/PR/8/34 infected in BALB/C mouse model assessed as increase in survival at 10 mg/kg, po administered twice daily for 10 days from 48 hrs post-infection and measured for 21 days; type: functional, organism-based; settings: time 21.0 day
Method in brief: (§1)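 Male BALB/c mice, 8 per group, inoculated intranasally with mouse-adapted A/PR/8/34 at 5e3 TCID50/mouse. Oral dosing twice daily for 10 days, starting 48 h after infection, at 10, 30 or 60 mg/kg. Survival and body weight were tracked against untreated controls.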

[2] = Cmax in mouse at 30 mg/kg, po; type: ADME, organism-based; parameters: dose 30 mg/kg, route po; settings: in vivo
[3] = target: Polymerase basic protein 2 (Influenza A virus (strain A/Puerto Rico/8/1934 H1N1), UniProt P03428); assay: Binding affinity to full length Influenza A virus PB2 cap-binding domain assessed as dissociation constant incubated for 60 mins by fluorescence polarization assay
Chain of Polymerase basic protein 2 (P03428 whole entry, the tested form may be a part): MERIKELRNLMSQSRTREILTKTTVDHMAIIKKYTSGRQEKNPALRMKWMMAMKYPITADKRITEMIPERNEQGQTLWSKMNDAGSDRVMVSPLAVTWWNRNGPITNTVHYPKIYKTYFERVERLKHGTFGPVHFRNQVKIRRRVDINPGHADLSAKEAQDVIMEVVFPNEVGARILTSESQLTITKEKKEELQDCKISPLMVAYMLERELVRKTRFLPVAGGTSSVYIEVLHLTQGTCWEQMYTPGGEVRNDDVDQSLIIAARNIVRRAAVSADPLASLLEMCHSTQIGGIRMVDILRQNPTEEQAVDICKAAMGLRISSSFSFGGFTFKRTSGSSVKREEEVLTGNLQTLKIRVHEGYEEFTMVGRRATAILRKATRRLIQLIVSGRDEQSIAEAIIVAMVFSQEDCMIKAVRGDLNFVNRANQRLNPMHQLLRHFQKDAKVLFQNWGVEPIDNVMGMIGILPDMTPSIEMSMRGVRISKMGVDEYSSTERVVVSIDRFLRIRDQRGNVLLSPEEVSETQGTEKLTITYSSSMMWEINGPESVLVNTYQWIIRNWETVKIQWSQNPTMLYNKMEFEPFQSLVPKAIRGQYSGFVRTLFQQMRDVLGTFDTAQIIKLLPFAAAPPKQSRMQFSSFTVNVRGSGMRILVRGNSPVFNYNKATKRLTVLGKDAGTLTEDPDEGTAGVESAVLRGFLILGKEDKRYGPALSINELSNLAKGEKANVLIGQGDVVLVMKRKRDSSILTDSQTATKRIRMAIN
Method in brief: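 Fluorescence polarization competition binding assay against the cap-binding domain of the PB2 subunit, giving Kd.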

Influenza A virus [4] = assay: Antiviral activity against Influenza A virus A/PR/8/34 infected in MDCK cells assessed as reduction in viral RNA level incubated for 20 hrs by bDNA hybridization method; type: functional; settings: A/PR/8/34, MDCK
Method in brief: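 Branched-DNA read-out of viral RNA in infected cells. EC90 is the compound concentration at which viral RNA equals 10% of that in control wells.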

[5] = Stability in human S9 fraction assessed as compound remaining at 1 uM; type: ADME, subcellular; settings: read-out: Stability
Influenza A virus [6] = assay: Antiviral activity against Influenza A virus A/PR/8/34 infected in BALB/C mouse model assessed as increase in survival at 10 to 60 mg/kg, po administered twice daily for 10 days from 48 hrs post-infection and measured for 21 days; type: functional, organism-based; settings: dose 10-60 mg/kg, time 21.0 day; method in brief: as §1
[7] = Stability in rat S9 fraction assessed as compound remaining at 1 uM; type: ADME, subcellular; settings: read-out: Stability
[8] = AUC in mouse at 30 mg/kg, po; type: ADME, organism-based; parameters: dose 30 mg/kg, route po; settings: in vivo
[9] = AUC in rat at 3 mg/kg, po; type: ADME, organism-based; parameters: dose 3 mg/kg, route po; settings: in vivo
[10] = Half-life in rat at 1 mg/kg, iv; type: ADME, organism-based; settings: in vivo
Influenza A virus [11] = assay: Antiviral activity against oseltamivir sensitive Influenza A virus A/[…]/8/34 (H1N1) infected in MDCK cells incubated for 72 hrs by cell protection assay; type: functional, organism-based
Method in brief: (§2)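 MDCK cells incubated with test compound and influenza A virus for 72 h. EC50 is the concentration giving 50% cell protection, reported as the mean of N=3. Oseltamivir resistant or sensitive status was assigned by externally validated phenotypic or genetic analysis.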

[12] = Clearance in rat at 1 mg/kg, iv; type: ADME, organism-based; settings: in vivo
Influenza A virus [13] = assay: Antiviral activity against oseltamivir sensitive Influenza A virus A/Henan/Jinshui/147/2007 (H3N2) infected in MDCK cells incubated for 72 hrs by cell protection assay; type: functional, organism-based; method in brief: as §2
Influenza A virus [14] = assay: Antiviral activity against oseltamivir sensitive Influenza A virus A/California/07/2009 (H1N1) infected in MDCK cells incubated for 72 hrs by cell protection assay; type: functional, organism-based; method in brief: as §2
[15] = Toxicity in BALB/C mouse model of influenza infected with Influenza A virus A/PR/8/34 assessed as body weight loss administered orally twice daily for 10 days from 48 hrs post-infection and measured for 21 days; settings: in vivo, po, 504 h, dose 10-60 mg/kg, time 21 day; method in brief: as §1
Influenza A virus [16] = assay: Antiviral activity against oseltamivir sensitive Influenza A virus A/Georgia/17/2006 (H1N1) infected in MDCK cells incubated for 72 hrs by cell protection assay; type: functional, organism-based; method in brief: as §2
Influenza A virus [17] = assay: Antiviral activity against oseltamivir sensitive Influenza A virus A/Vietnam/1203/2004 (H5N1) infected in MDCK cells incubated for 72 hrs by cell protection assay; type: functional, organism-based

Row | Structure (SMILES) | Kd [3] | EC90 (Influenza A virus [4]) | further results
1 | CCOC(=O)C1=C[C@@H](OC(CC)CC)[C@H](NC(C)=O)[C@@H](N)C1 | – | – | Activity (Influenza A virus [1]): inactive
2 | C[C@](CC(=O)O)(Nc1nc(-c2c[nH]c3ncc(F)cc23)ncc1F)C1CCC1 | < 3 nM | 10 nM | Cmax [2]: 7400 ng/mL; remaining at 1 µM [5]: 94%; Activity (Influenza A virus [6]): Active; remaining at 1 µM [7]: 100%; AUC [8]: 6700 ng·h/mL
3 | CC(C)[C@@H](CC(=O)O)Nc1nc(-c2c[nH]c3ncc(F)cc23)ncc1F | – | 590 nM | –
4 | CC1(C(CC(=O)O)Nc2nc(-c3c[nH]c4ncc(F)cc34)ncc2F)CCCCC1 (racemic) | < 3 nM | 120 nM | –
5 | CC(C)(C)[C@@H](CC(=O)O)Nc1nc(-c2c[nH]c3ncc(Cl)cc23)ncc1F | < 3 nM | 23 nM | –
6 | CC(C)(C)[C@@H](CC(=O)O)Nc1nc(-c2c[nH]c3ncc(F)cc23)ncc1F | 3 nM | 30 nM | AUC [9]: 3300 ng·h/mL; Cmax [2]: 11800 ng/mL; half-life [10]: 9.9 h; EC50 (Influenza A virus [11]): 14 nM; clearance [12]: 8 mL/min/kg; EC50 (Influenza A virus [13]): 19 nM; EC50 (Influenza A virus [14]): 4 nM; Activity (Influenza A virus [6]): Active; Activity [15]: Non-Toxic; AUC [8]: 7200 ng·h/mL; EC50 (Influenza A virus [16]): 9 nM; EC50 (Influenza A virus [17]): 4 nM
7 | O=C(O)C[C@@H](Nc1nc(-c2c[nH]c3ncc(F)cc23)ncc1F)C1CCC1 | – | 780 nM | –
8 | CCC(C)(C)[C@@H](CC(=O)O)Nc1nc(-c2c[nH]c3ncc(F)cc23)ncc1F | < 3 nM | 60 nM | –
9 | CCC(CC)C(CC(=O)O)Nc1nc(-c2c[nH]c3ncc(F)cc23)ncc1F (racemic) | – | 340 nM | –
10 | CC1([C@@H](CC(=O)O)Nc2nc(-c3c[nH]c4ncc(F)cc34)ncc2F)CCCC1 | < 3 nM | 20 nM | –
11 | CC(C)(C)[C@H](CC(=O)O)Nc1nc(-c2c[nH]c3ncc(Cl)cc23)ncc1F | 200 nM | > 3300 nM | –
12 | CC(C)(C(CC(=O)O)Nc1nc(-c2c[nH]c3ncc(F)cc23)ncc1F)C(F)(F)F (racemic) | – | 520 nM | –
13 | CC1([C@@H](CC(=O)O)Nc2nc(-c3c[nH]c4ncc(F)cc34)ncc2F)CC1 | – | 670 nM | –
14 | CC(C)(C)[C@H](CC(=O)O)Nc1nc(-c2c[nH]c3ncc(F)cc23)ncc1F | 150 nM | > 6650 nM | –
